Assay results published in ChEMBL document CHEMBL3745639, “Structure-activity relationships for lipoprotein lipase agonists that lower plasma triglycerides in vivo” (Eur J Med Chem, 2015).
Calls of active or inactive are those of the source. No rule for the calls is given here.

Tests used:
[1] = biological target: T1, Retinoic acid receptor RXR-alpha (Homo sapiens, UniProt P19793); assay: Agonist activity at RXRalpha (unknown origin)
T1 sequence (P19793 whole entry): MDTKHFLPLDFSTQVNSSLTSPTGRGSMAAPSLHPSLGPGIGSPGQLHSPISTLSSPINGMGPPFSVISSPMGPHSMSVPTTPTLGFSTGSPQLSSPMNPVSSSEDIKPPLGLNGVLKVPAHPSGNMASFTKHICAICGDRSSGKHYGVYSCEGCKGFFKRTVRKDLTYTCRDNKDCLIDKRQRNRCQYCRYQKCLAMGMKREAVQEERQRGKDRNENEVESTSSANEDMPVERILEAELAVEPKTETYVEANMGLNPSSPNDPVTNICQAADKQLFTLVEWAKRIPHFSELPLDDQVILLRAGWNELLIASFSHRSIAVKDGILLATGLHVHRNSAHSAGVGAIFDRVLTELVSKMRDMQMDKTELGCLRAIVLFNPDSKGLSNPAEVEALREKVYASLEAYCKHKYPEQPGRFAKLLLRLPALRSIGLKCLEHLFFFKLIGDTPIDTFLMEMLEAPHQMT
Procedure, shortened: (§1)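 Single agonist-mode profiling at ten concentrations against FXR, PPARα, PPARγ and RXRα, run as an outside screening service.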

[2] = Half life in human hepatocytes at 1 uM; type: ADME, cell-based, Hepatocyte
Procedure, shortened: (§2)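 Freshly isolated human hepatocytes (0.5 x 10⁶ cells/ml) in Williams medium E with compound at 1 μM. Reaction started by adding cells. Sampled at 0, 10, 30 and 60 min in duplicate, quenched with acetonitrile containing warfarin, then LC-MS/MS.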

[3] = biological target: T2, Lipoprotein lipase (Bos taurus, UniProt P11151); assay: Induction of bovine LPL stabilization using intralipid as substrate preincubated for 10 mins with human recombinant ANGPTL4 followed by substrate addition measured after 45 mins relative to control
T2 sequence (P11151 whole entry): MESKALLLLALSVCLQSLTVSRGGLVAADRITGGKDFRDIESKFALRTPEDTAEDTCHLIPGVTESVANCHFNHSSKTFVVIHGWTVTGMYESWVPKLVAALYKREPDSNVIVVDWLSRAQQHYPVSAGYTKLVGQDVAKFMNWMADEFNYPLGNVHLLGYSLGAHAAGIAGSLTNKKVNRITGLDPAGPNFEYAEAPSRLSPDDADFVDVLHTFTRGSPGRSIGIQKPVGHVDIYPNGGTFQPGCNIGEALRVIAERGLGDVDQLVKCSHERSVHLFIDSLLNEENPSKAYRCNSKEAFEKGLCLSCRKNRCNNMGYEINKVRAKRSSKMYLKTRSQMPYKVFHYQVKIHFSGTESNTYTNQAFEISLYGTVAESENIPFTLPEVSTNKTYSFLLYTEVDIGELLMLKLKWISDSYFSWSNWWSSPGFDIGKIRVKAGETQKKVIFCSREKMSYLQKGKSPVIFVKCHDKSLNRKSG
Procedure, shortened: (§3)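 Compound in DMSO in buffer (50 mM potassium phosphate pH 7.4, 0.15 M NaCl, 0.01% Triton X-100), with human ANGPTL4 N-terminal fragment (aa 26-184, 75 nM final) and bovine LPL (15 nM final). Preincubated 10 min at 25 °C with shaking. Stopped after 45 min with 2.5% Triton X-100, and NEFA measured enzymatically. Activity normalised between DMSO+LPL+ANGPTL4 (0%) and DMSO+LPL (100%).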

[4] = Efflux ratio of apparent permeability from basolateral to apical over apical to basolateral side in human Caco2 cells at 10 uM after 15 to 60 mins; type: ADME, cell-based; conditions: Caco-2
[5] = Apparent permeability across apical to basolateral side in human Caco2 cells at 10 uM after 15 to 60 mins; type: ADME, cell-based; conditions: Caco-2
Procedure, shortened: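 Caco-2 monolayers washed with pre-warmed HBSS, then donor solution applied. Transport run with apical pH 6.5 and basolateral pH 7.4. Monolayer integrity checked by TEER and by mannitol permeability. Papp derived from transport rates.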

[6] = Kinetic aqueous solubility of the compound in PBS at pH 7.4 after 2 hrs by LC-MS/MS analysis; type: physicochemical; conditions: read-out: Kinetic_solubility
Procedure, shortened: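 Kinetic solubility from a 10 mM DMSO stock diluted 1:100 (1% DMSO, maximum detectable 0.1 mM) into PBS pH 7.4 or HCl-adjusted PBS at about pH 1.2. Incubated at 37 °C for 2 h in sealed glass vials, centrifuged at 10000 x g, 37 °C, 20 min, then LC-MS/MS.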

[7] = Apparent permeability across basolateral to apical side in human Caco2 cells at 10 uM after 15 to 60 mins; type: ADME, cell-based; conditions: Caco-2
[8] = biological target: T3, Lipoprotein lipase (Bos taurus) (UniProt P11151); assay: Induction of bovine LPL stabilization using intralipid as substrate at 6.25 uM preincubated for 10 mins with human recombinant ANGPTL4 followed by substrate addition measured after 45 mins relative to control; procedure, shortened: as §3
T3 sequence (whole entry): T2 sequence (P11151 whole entry)

[9] = Intrinsic clearance in human hepatocytes assessed per 10^6 cells at 1 uM after 10 to 60 mins by LC-MS/MS analysis in presence of NADPH; type: ADME, cell-based, Hepatocyte; conditions: read-out: CLH; procedure, shortened: as §2
[10] = biological target: T4, Bile acid receptor (Homo sapiens, UniProt Q96RI1); assay: Agonist activity at FXR (unknown origin); procedure, shortened: as §1
T4 sequence (Q96RI1 whole entry): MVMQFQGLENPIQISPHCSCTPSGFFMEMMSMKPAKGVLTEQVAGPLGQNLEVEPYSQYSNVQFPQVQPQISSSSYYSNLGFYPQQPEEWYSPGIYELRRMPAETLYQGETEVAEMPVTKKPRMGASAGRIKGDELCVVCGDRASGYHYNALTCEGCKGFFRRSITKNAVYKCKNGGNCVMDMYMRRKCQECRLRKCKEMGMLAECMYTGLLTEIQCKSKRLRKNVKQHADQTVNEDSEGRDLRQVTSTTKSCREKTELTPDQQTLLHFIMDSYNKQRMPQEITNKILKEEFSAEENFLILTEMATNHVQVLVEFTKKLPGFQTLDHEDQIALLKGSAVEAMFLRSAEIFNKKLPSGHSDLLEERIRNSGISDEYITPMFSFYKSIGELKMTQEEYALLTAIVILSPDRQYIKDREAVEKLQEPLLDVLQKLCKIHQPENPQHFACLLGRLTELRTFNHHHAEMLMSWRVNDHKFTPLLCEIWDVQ

[11] = biological target: T3, Lipoprotein lipase (Bos taurus); assay: Induction of bovine LPL stabilization using intralipid as substrate at 3.12 uM preincubated for 10 mins with human recombinant ANGPTL4 followed by substrate addition measured after 45 mins relative to control; procedure, shortened: as §3
[12] = Fraction unbound in human plasma at 10 uM after 4 hrs by rapid equilibrium dialysis method; type: ADME, cell-free
Procedure, shortened: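 Rapid equilibrium dialysis of pooled human plasma from two male and two female non-smoking donors. Compound typically 10 μM final, dialysed against isotonic phosphate buffer pH 7.4 at 37 °C for 4 h with rapid rotation. Proteins precipitated with methanol containing warfarin internal standard, then both compartments analysed by LC-MS/MS.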

Structure (SMILES): Cc1ccc(NC(=O)c2cc(-n3cc4ccc(C(=O)O)cc4n3)ccc2N2CCCCC2)cc1
- EC50 [1]: > 100 µM
- half-life at 1 µM [2]: > 2 h
- EC50 [3]: 6 µM
- efflux ratio at 10 µM [4]: 1.4
- Papp A→B at 10 µM [5]: 23 ×10⁻⁶ cm/s
- solubility kinetic at 2 h [6]: < 2 µM
- Papp B→A at 10 µM [7]: 31 ×10⁻⁶ cm/s
- Activity [8]: 16%
- hepatocyte CLint at 1 µM [9]: 12 µL/min/1e6 cells
- EC50 [10]: > 100 µM
- Activity [11]: inactive
- Fu [12]: < 0.01%
